AP ELISA ortho – orthogonal test for alternative complement pathway inhibitors; Human serum alternative complement pathway, LPS-coated ELISA, C3 deposition; tested in compound mixtures; inhibition, % at 5 µM; 62,000 tested, 0.08% active;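 active = inhibition above 30% in each of the two pooled mixtures holding the compound, so the lower value exceeds 30%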;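 note: 0% = serum in Mg-EGTA without compound and 100% = EDTA serum blank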
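Test system: human serum complement alternative pathway, C3 deposition onto LPS / Medium: Mg2+-EGTA GVB++ buffer containing human serum at 1:15 dilution / Probe or stimulus: Plate-bound LPS / Times: 1 h at 37 °C / Signal: ELISA with HRP anti-human C3 antibody, TMB substrate, absorbance 450 nm / Measure: percent inhibition / Repeats: two pool placements per compound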
sEH act – increases human soluble epoxide hydrolase activity | P34913 | purified human sEH enzymatic activity, activator screen | activation, % at 2 µM | 91,000 tested, 0.04% active; in the data active = activation above about 37%
Target sequence (P34913 whole entry, looked up): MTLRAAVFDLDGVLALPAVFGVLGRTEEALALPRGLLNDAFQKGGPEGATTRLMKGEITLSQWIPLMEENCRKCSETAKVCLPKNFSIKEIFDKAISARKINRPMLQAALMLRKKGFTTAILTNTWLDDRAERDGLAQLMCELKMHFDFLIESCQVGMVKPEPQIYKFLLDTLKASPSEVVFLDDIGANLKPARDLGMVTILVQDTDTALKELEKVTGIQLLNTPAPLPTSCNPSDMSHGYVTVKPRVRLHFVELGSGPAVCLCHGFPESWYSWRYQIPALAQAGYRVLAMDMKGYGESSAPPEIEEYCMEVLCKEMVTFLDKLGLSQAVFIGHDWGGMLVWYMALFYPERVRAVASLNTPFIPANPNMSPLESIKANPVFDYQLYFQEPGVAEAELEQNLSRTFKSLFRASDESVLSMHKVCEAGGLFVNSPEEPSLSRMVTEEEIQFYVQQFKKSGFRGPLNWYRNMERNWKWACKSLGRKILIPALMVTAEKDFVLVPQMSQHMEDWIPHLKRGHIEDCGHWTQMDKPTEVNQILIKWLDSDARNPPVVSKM
sEH inh – blocks human soluble epoxide hydrolase activity; P34913; recombinant human sEH enzymatic activity assay; inhibition, % at 2 µM; 91,000 tested, 0.34% active; AID 707; in the data active = inhibition above about 80%
BAP1 inh – human BAP1 deubiquitinase inhibition. calls only at 20 µM. recombinant BAP1, Ub-AMC hydrolysis fluorescence kinetic; stronger effect = lower value. 72,000 tested, 0.48% active;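 active = activity remaining at or below 50% of control, provided the compound also passes the data quality filters; inactive = the rest, including low values that fail the filters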;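 note: 100% = DMSO wells rate and 0% = substrate alone blank rate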
* = called active by the depositor. Rows were chosen to be rich in hits. Some 0.57% of all compounds tested hit in one or more screens of this group.

`CCN(CCCNC(=O)CCCCn1c(=O)[nH]c2ccccc2c1=O)c1ccccc1` gave AP ELISA ortho 12, sEH act -80, sEH inh 80* and BAP1 inh inactive.
For CC(C)[C@H](NC(=O)NC1CCCC1)C(=O)O the results were AP ELISA ortho 10, sEH act 19, sEH inh -20 and BAP1 inh inactive.
O=C(Nc1cccc(C(F)(F)F)c1)NC1CCCCC1 was read as sEH act -94 and sEH inh 94*.
For COc1ccc(Br)cc1C1NC(=O)NC(C)=C1C(=O)N(C)C (stereo not given) the results were sEH act -5 and sEH inh 6.
`Cc1sc2nc(C)n(/N=C/c3ccccc3)c(=O)c2c1C` gave sEH act 38* and sEH inh -42.
O=C(NC1CC2CCC(C1)N2C(=O)NC1CCCCC1)NC12CC3CC(CC(C3)C1)C2 (stereo not given) was read as AP ELISA ortho 6 and BAP1 inh inactive.
For COC(=O)c1c(NC(=O)COc2cc(C)c(Cl)c(C)c2)sc2c1CCC(C)C2 (stereo not given) the results were BAP1 inh inactive.
Cn1c(C(=O)N2CCc3ccccc32)cc2c(=O)n3ccccc3nc21 was read as AP ELISA ortho -2 and BAP1 inh inactive.
Screening CC1CC(C)CN(C(=O)c2ccc3c(=O)n(Cc4ccc5c(c4)OCO5)c(=S)[nH]c3c2)C1 (stereo not given) returned sEH act -84 and sEH inh 85*.
For COc1ccc([N+](=O)[O-])cc1NC(=O)c1ccccc1Cl the results were BAP1 inh inactive.
Screening O=C(O)C1C2CCC(O2)C1C(=O)Nc1cnn(Cc2ccccc2)c1 (stereo not given) returned sEH act 10 and sEH inh -9.
`O=C(NCc1cccs1)C1CCN(S(=O)(=O)c2ccc(Br)s2)CC1` gave AP ELISA ortho 12, sEH act -8, sEH inh 10 and BAP1 inh inactive.
CCC(=O)Nc1ccc(C(=O)n2ccc(C)n2)cc1 was read as AP ELISA ortho 35*, sEH act -18, sEH inh 17 and BAP1 inh inactive.
For CC1(C(=O)NCc2cccnc2)CCC(=O)N1Cc1cccs1 (stereo not given) the results were AP ELISA ortho 36* and BAP1 inh inactive.
For CCOC(=O)c1sc(NC(=O)Nc2ccc(Cl)cc2)cc1C the results were sEH act -92 and sEH inh 92*.
`CCCCCCCC/C=C\CCCCCCCC(=O)NCCc1ccc(O)c(O)c1` gave BAP1 inh active.
`O=C(NCCc1ccccc1)NC1CCCCC1` gave AP ELISA ortho 8, sEH act -82, sEH inh 82* and BAP1 inh inactive.
`O=C(Nc1ccc(OC(F)F)cc1)Nc1cccc(C(F)(F)F)c1` gave sEH act -86 and sEH inh 86*.
Screening COc1ccc(C2NC(=O)NC(C)=C2C(=O)OC2CCC(C)CC2)c(OC)c1 (stereo not given) returned BAP1 inh inactive.
Screening COC(=O)C1=C(C)NC(=O)NC1c1ccc(OCc2ccccc2)c(OC)c1 (stereo not given) returned BAP1 inh inactive.
For CC(C)(C)c1ccc(C(=O)N2CCC(C(=O)NCCC3=CCCCC3)CC2)cc1 the results were sEH act -85 and sEH inh 86*.
`O=C(c1ccc2c(=O)n(Cc3ccc4c(c3)OCO4)c(=S)[nH]c2c1)N1CCCCC1` gave AP ELISA ortho 13, sEH act -82, sEH inh 82* and BAP1 inh inactive.
`CC1CCCN(S(=O)(=O)c2ccc(NC(=O)c3cccc(-n4cnnn4)c3)cc2)C1` (stereo not given) gave AP ELISA ortho 17, sEH act -96, sEH inh 96* and BAP1 inh inactive.
For Brc1ccc(OCCOCCOc2cccc3cccnc23)cc1 the results were sEH act 58* and sEH inh -54.
CCOC(=O)c1sc(NC(=O)c2ccc(Cl)s2)cc1C was read as AP ELISA ortho 23, sEH act -91, sEH inh 91* and BAP1 inh inactive.
Cc1ccc(S(=O)(=O)N2CCCC(C(=O)NCCC3=CCCCC3)C2)cc1 (stereo not given) was read as sEH act -82 and sEH inh 82*.
CC(=O)Nc1ccccc1C(=O)C(=O)Nc1cccc(F)c1 was read as sEH act 39* and sEH inh -43.
`Cc1ccc(Cn2nnc3c(=O)[nH]c(C4CCN(S(=O)(=O)c5ccc(F)cc5)CC4)nc32)cc1` gave AP ELISA ortho -12.
CCCC(c1nnnn1CC(=O)OCC)N(Cc1cc2ccc(C)cc2[nH]c1=O)C1CCCC1 (stereo not given) was read as AP ELISA ortho 9, sEH act 6, sEH inh -6 and BAP1 inh inactive.
Cc1ccc([N+](=O)[O-])c(NC(=O)c2ccc([N+](=O)[O-])cc2)c1 was read as BAP1 inh inactive.
O=C(Nc1ccc(F)c(F)c1)NC1CCCCC1 was read as AP ELISA ortho 1, sEH act -90, sEH inh 90* and BAP1 inh inactive.
O=C(NC1CCCCC1)N1CCCC(c2nc(-c3cccs3)no2)C1 (stereo not given) was read as sEH act -96 and sEH inh 96*.
`CCOc1ccc(-c2nc(-c3cccnc3)no2)cc1` gave sEH act -6 and sEH inh 3.
Screening O=S(=O)(NCc1ccccc1)c1ccc(Cl)cc1 returned sEH act 6 and sEH inh -10.
COc1ccc(Cl)cc1NC(=O)c1cc2n(n1)C(C(F)(F)F)CC(c1ccco1)N2 (stereo not given) was read as BAP1 inh inactive.
Screening CCN1C(=O)c2cccc3c(NC(=O)c4ccc(S(=O)(=O)N(C)c5ccccc5)cc4)ccc1c23 returned BAP1 inh inactive.
`COc1cc(OC)c(/C=C2/C(=O)Nc3ccccc32)c(OC)c1` gave BAP1 inh inactive.
For O=c1c(O)c(-c2ccc(O)cc2O)oc2cc(O)cc(O)c12 the results were AP ELISA ortho 14.
O=c1oc2ccc([N+](=O)[O-])cc2cc1-c1csc(Nc2ccccc2F)n1 was read as BAP1 inh inactive.
`Clc1ccc2oc(-c3ccccn3)nc2c1` gave AP ELISA ortho 38*, sEH act -9, sEH inh 8 and BAP1 inh inactive.
Screening CCn1nc(CC(=O)Nc2ccc(-n3cnnn3)c(OC)c2)c2ccccc2c1=O returned sEH act -35 and sEH inh 38.
Screening CC(C)=CCCC(C)NC(=O)NC1CCCCC1 (stereo not given) returned AP ELISA ortho 10, sEH act -90, sEH inh 91* and BAP1 inh inactive.
Screening O=C(N/N=C/c1cccc(O)c1)c1csc2ccccc12 returned sEH act -84 and sEH inh 84*.
Screening COc1cccc(NC(=O)c2ccccc2-c2nc(-c3ccccc3)no2)c1 returned AP ELISA ortho 26, sEH act -14, sEH inh 12 and BAP1 inh inactive.
Screening CC(=O)c1cccc(NC(=O)NC2CCCCC2)c1 returned AP ELISA ortho 3, sEH act -69, sEH inh 69 and BAP1 inh inactive.
O=C(NCc1cccs1)C1CCC(CNS(=O)(=O)c2ccc(Br)s2)CC1 (stereo not given) was read as AP ELISA ortho 5, sEH act -92, sEH inh 92* and BAP1 inh inactive.

Source: PubChem (several laboratories)
